Test results as given in ChEMBL document CHEMBL3132834, “Synthesis and biological activity of NOSH-naproxen (AVT-219) and NOSH-sulindac (AVT-18A) as potent anti-inflammatory agents with chemotherapeutic potential” (Medchemcomm, 2013).

Columns and labels:
HT-29 [1] = assay: Cytotoxicity against human HT-29 cells assessed as growth inhibition after 24 hrs by MTT assay; assay type: functional, cell-based; conditions: for IC50: HT-29, 24 h
Procedure, shortened: (§1)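 Cells grown in 10% FCS medium: HT-29 in McCoy 5A; MCF-7 and BxPC-3 in DMEM. 50,000 cells/well exposed to a range of concentrations for 24 h. MTT added for 2 h at 37°C, formazan dissolved in 10% SDS/0.01 M HCl, A570 read. IC₅₀ from cell numbers; mean ± S.E.M. of 5–7 experiments in triplicate. Ratios are parent IC₅₀ over hybrid IC₅₀.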

Rattus norvegicus [2] = assay: Antiinflammatory activity in carrageenan-induced Wistar rat model assessed as inhibition of PGE2 level at 200 mg/kg through gavage administered 1 hr prior to carrageenan-challenge measured after 4 hrs (reference value: 95 +/- 7 pg/mL); assay type: functional
Serum [3] = assay: Prodrug conversion in carrageenan-induced Wistar rat model assessed as sulfide species in serum at 200 mg/kg through gavage administered 1 hr prior to carrageenan-challenge; assay type: ADME, organism-based; parameters: dose 200 mg/kg; conditions: in vivo, po
Procedure, shortened: (§2)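 Blood taken at the end of the carrageenan edema study from gavage-dosed rats (3 per group). Sulfide measured by the methylene blue method: plasma mixed with zinc acetate, trichloroacetic acid, N,N-dimethyl-p-phenylenediamine and FeCl₃ in 7.2M HCl, A670 read after 15 min. Run in duplicate against a NaHS calibration curve (1-250 μM). The read-out is total H₂S + HS⁻ + S²⁻.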

[4] = (§3) Cytotoxicity against human BxPC3 cells assessed as growth inhibition after 24 hrs by MTT assay; assay type: functional, cell-based; conditions: BXPC-3, 24 h; procedure, shortened: as §1
Rattus norvegicus [5] = assay: Antiinflammatory activity in Wistar rat assessed as inhibition of carrageenan-induced paw volume at 200 mg/kg through gavage administered 1 hr prior to carrageenan-challenge measured after 4 hrs (reference value: 1.1 +/- 0.1 mL); assay type: functional
Jurkat [6] = assay: Cytotoxicity against human Jurkat cells assessed as growth inhibition after 24 hrs by MTT assay; assay type: functional, cell-based
Procedure, shortened: (§4)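 30,000 cells/well added to serially diluted compounds in V-bottom plates, 24 h at 37°C in 5% CO₂. MTT (1.1 mg/mL) added for 4 h more, formazan dissolved in DMSO, A570 read. IC₅₀ from 5–7 experiments in triplicate; ratio is parent IC₅₀ over hybrid IC₅₀.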

MCF7 = assay: Cytotoxicity against human MCF7 cells assessed as growth inhibition after 24 hrs by MTT assay; assay type: functional, cell-based; conditions: for IC50: MCF7, 24 h; procedure, shortened: as §1
HT-29 [7] = assay: Antiproliferative activity against human HT-29 cells assessed as reduction in PCNA expression at IC50 concentration; assay type: functional, cell-based; conditions: TDE = time-dependent effect
[8] = Selectivity ratio of IC50 for human BxPC3 cells to IC50 for human IMR90 cells; assay type: ADME, cell-based, IMR-90; conditions: BxPC3 cells versus IMR90 cells, read-out: Ratio IC50
HT-29 [9] = assay: Cell cycle arrest in human HT-29 cells assessed as accumulation at G0/G1 phase at IC50 concentration after 24 hrs by propidium iodide staining-based flow cytometric analysis (reference value: 42.2 +/- 4%); assay type: functional
[10] = Selectivity ratio of IC50 for human Jurkat cells to IC50 for human IMR90 cells; assay type: ADME, cell-based; conditions: Jurkat cells versus IMR90 cells, read-out: Ratio IC50
HT-29 [11] = assay: Induction of human HT-29 cells assessed as assessed as early apoptotic cells at IC50 concentration after 12 hrs by propidium iodide staining-based flow cytometric analysis; assay type: functional
[12] = Selectivity ratio of IC50 for human MCF7 cells to IC50 for human HMEpC cells; assay type: ADME, cell-based; conditions: MCF7 cells versus HMEpC cells, read-out: Ratio IC50
BXPC-3 [13] = assay: Ratio of naproxen IC50 to compound IC50 for human BxPC3 cells after 24 hrs by MTT assay; assay type: functional
HT-29 [14] = assay: Induction of human HT-29 cells assessed as assessed as early apoptotic cells at IC50 concentration after 6 hrs by propidium iodide staining-based flow cytometric analysis; assay type: functional
[15] = Cytotoxicity against human IMR90 cells assessed as growth inhibition after 24 hrs by MTT assay; assay type: cell-based; conditions: IMR-90, 24 h
Procedure, shortened: (§5)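 Normal human cells: IMR-90 lung fibroblasts in EMEM with 10% heat-inactivated FCS and 2 mmol/L L-glutamine; primary pancreatic epithelial ACBRI 515 in serum-free medium with attachment factor; HMEpC in mammary epithelial growth medium. Exposed to a range of concentrations for 24 h; IC₅₀ from cell numbers. Mean ± SEM of 3 experiments in duplicate.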

[16] = Selectivity ratio of IC50 for human BxPC3 cells to IC50 for human ACBRI 515 cells; assay type: ADME, cell-based, BXPC-3; conditions: BxPC3 cells versus ACBRI 515 cells, read-out: Ratio IC50
Serum [17] = assay: Prodrug conversion in carrageenan-induced Wistar rat model assessed as sulfide species in serum at 188 mg/kg through gavage administered 1 hr prior to carrageenan-challenge; assay type: ADME, organism-based; parameters: dose 188 mg/kg; conditions: in vivo, po; procedure, shortened: as §2
BXPC-3 [18] = assay: as §3; assay type: functional, cell-based; procedure, shortened: as §1
[19] = Selectivity ratio of IC50 for human HT-29 cells to IC50 for human IMR90 cells; assay type: ADME, cell-based; conditions: HT-29 cells versus IMR90 cells, read-out: Ratio IC50
[20] = Cytotoxicity against human HMEpC cells assessed as growth inhibition after 24 hrs by MTT assay; assay type: cell-based; procedure, shortened: as §5
HT-29 [21] = assay: Induction of human HT-29 cells assessed as assessed as early apoptotic cells at IC50 concentration after 24 hrs by propidium iodide staining-based flow cytometric analysis; assay type: functional
Rattus norvegicus [22] = assay: Antiinflammatory activity in carrageenan-induced Wistar rat model assessed as inhibition of PGE2 level at 188 mg/kg through gavage administered 1 hr prior to carrageenan-challenge measured after 4 hrs (reference value: 95 +/- 7 pg/mL); assay type: functional
[23] = Selectivity ratio of IC50 for human MCF7 cells to IC50 for human IMR90 cells; assay type: ADME, cell-based, IMR-90; conditions: MCF7 cells versus IMR90 cells, read-out: Ratio IC50
[24] = Cytotoxicity against human ACBRI 515 cells assessed as growth inhibition after 24 hrs by MTT assay; assay type: cell-based; conditions: ACBRI-515, 24 h; procedure, shortened: as §5
HT-29 [25] = assay: Antiproliferative activity against human HT-29 cells assessed as reduction in PCNA expression at IC50 concentration after 24 hrs; assay type: functional
HT-29 [26] = assay: Cell cycle arrest in human HT-29 cells assessed as accumulation at S phase at IC50 concentration after 24 hrs by propidium iodide staining-based flow cytometric analysis (reference value: 29.2 +/- 3.3%); assay type: functional
HT-29 [27] = assay: Cell cycle arrest in human HT-29 cells assessed as accumulation at sub G2/M phase at IC50 concentration after 24 hrs by propidium iodide staining-based flow cytometric analysis (reference value: 28.7 +/- 2.1%); assay type: functional
HT-29 [28] = assay: Induction of human HT-29 cells assessed as assessed as early apoptotic cells at IC50 concentration after 3 hrs by propidium iodide staining-based flow cytometric analysis; assay type: functional
Rattus norvegicus [29] = assay: Antiinflammatory activity in Wistar rat assessed as inhibition of carrageenan-induced paw volume at 188 mg/kg through gavage administered 1 hr prior to carrageenan-challenge measured after 4 hrs (reference value: 1.1 +/- 0.1 mL); assay type: functional
Rattus norvegicus [30] = assay: Antiinflammatory activity in carrageenan-induced Wistar rat model assessed as inhibition of PGE2 level at 467 mg/kg through gavage administered 1 hr prior to carrageenan-challenge measured after 4 hrs (reference value: 95 +/- 7 pg/mL); assay type: functional
Serum [31] = assay: Prodrug conversion in carrageenan-induced Wistar rat model assessed as sulfide species in serum at 467 mg/kg through gavage administered 1 hr prior to carrageenan-challenge; assay type: ADME, organism-based; parameters: dose 467 mg/kg; conditions: in vivo, po; procedure, shortened: as §2
HT-29 [32] = assay: Cell cycle arrest in human HT-29 cells assessed as accumulation at S phase at IC50 concentration after 24 hrs by propidium iodide staining-based flow cytometric analysis (reference value: 31.7 +/- 3.7%); assay type: functional
Jurkat [33] = assay: Ratio of sulindac IC50 to compound IC50 for human Jurkat cells after 24 hrs by MTT assay; assay type: functional
Procedure, shortened: as §4, with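 “Jurkat T cells grown in suspension in RPMI 1640 with 10% FCS. 30,000” for “30,000”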

HT-29 [34] = assay: Cell cycle arrest in human HT-29 cells assessed as accumulation at G0/G1 phase at IC50 concentration after 24 hrs by propidium iodide staining-based flow cytometric analysis (reference value: 40.9 +/- 3.1%); assay type: functional
HT-29 [35] = assay: Cell cycle arrest in human HT-29 cells assessed as accumulation at sub G2/M phase at IC50 concentration after 24 hrs by propidium iodide staining-based flow cytometric analysis (reference value: 27.7 +/- 42%); assay type: functional
Rattus norvegicus [36] = assay: Antiinflammatory activity in Wistar rat assessed as inhibition of carrageenan-induced paw volume at 467 mg/kg through gavage administered 1 hr prior to carrageenan-challenge measured after 4 hrs (reference value: 1.1 +/- 0.1 mL; assay type: functional

| SMILES | IC50 (HT-29 [1]) | IC50 [4] | IC50 (Jurkat [6]) | IC50 (MCF7) | growth inhibition (GI) (HT-29 [1]) | inhibition (HT-29 [7]) | selectivity ratio [8] | selectivity ratio [10] | Activity (HT-29 [11]) | selectivity ratio [12] | Activity (HT-29 [14]) | IC50 [15] | selectivity ratio [16] | growth inhibition (GI) (BXPC-3 [18]) | selectivity ratio [19] | growth inhibition (GI) (Jurkat [6]) | IC50 [20] | Activity (HT-29 [21]) | selectivity ratio [23] | IC50 [24] | further results |
| --- | --- | --- | --- | --- | --- | --- | --- | --- | --- | --- | --- | --- | --- | --- | --- | --- | --- | --- | --- | --- | --- |
| CC1=C(CC(=O)O)c2cc(F)ccc2/C1=C\c1ccc([S+](C)[O-])cc1 (configuration not stated) | 800 µM | 980 µM | 699 µM | 965 µM |  |  |  |  |  |  |  |  |  |  |  |  |  |  |  |  | Activity (Rattus norvegicus [2]): 12 pg/mg; Stability (Serum [3]): Stable; Activity (Rattus norvegicus [5]): 0.22 mL |
| CC(=O)N[C@H](C(=O)O)C(C)(C)SN=O | 508 µM |  |  |  |  |  |  |  |  |  |  |  |  |  |  |  |  |  |  |  |  |
| Oc1ccc(-c2cc(=S)ss2)cc1 | 35 µM |  |  |  |  |  |  |  |  |  |  |  |  |  |  |  |  |  |  |  |  |
| C[C@H](C(=O)Oc1ccc(-c2cc(=S)ss2)cc1)c1ccc2cc(OC(=O)CCCO[N+](=O)[O-])ccc2c1 | 0.08 µM | 0.15 µM | 0.1 µM | 0.12 µM | Dose-dependent effect | tde | 70 | 70 | 31.9% | 115 | 25.3% | 20 µM | 147 | Dose-dependent effect | 70 | Dose-dependent effect | 13.8 µM | 59.2% | 70 | 22 µM | Activity (HT-29 [9]): 58.2%; Ratio IC50 (BXPC-3 [13]): 16000; Stability (Serum [17]): Stable; Activity (Rattus norvegicus [22]): 35 pg/mg; inhibition (INH) (HT-29 [25]): 50%; Activity (HT-29 [26]): 22.3%; Activity (HT-29 [27]): 19.5%; Activity (HT-29 [28]): 9.2%; Activity (Rattus norvegicus [29]): 0.15 mL; growth inhibition (GI) (MCF7): Dose-dependent effect |
| COc1ccc2cc([C@H](C)C(=O)O)ccc2c1 [NAPROXEN] | 2600 µM | 2450 µM |  | 2380 µM |  |  |  |  |  |  |  |  |  |  |  |  |  |  |  |  |  |
| CC1=C(CC(=O)Oc2ccc(OC(=O)CCCO[N+](=O)[O-])c(C(=O)Oc3ccc(-c4cc(=S)ss4)cc3)c2)c2cc(F)ccc2/C1=C\c1ccc([S+](C)[O-])cc1 (configuration not stated) | 0.089 µM | 0.12 µM | 0.27 µM | 0.1 µM | Dose-dependent effect | tde | 70 | 70 | 23.2% | 150 | 10.1% | 21.7 µM | > 200 | Dose-dependent effect | 70 | Dose-dependent effect | 15.2 µM | 39.4% | 70 | > 25 µM | Activity (Rattus norvegicus [30]): 29 pg/mg; Stability (Serum [31]): Stable; Activity (HT-29 [32]): 10.6%; Ratio IC50 (Jurkat [33]): 2500; Activity (HT-29 [34]): 29.6%; inhibition (INH) (HT-29 [25]): 50%; Activity (HT-29 [35]): 59.8%; Activity (HT-29 [28]): 2.8%; Activity (Rattus norvegicus [36]): 0.21 mL; growth inhibition (GI) (MCF7): Dose-dependent effect |
